The results in this text go back to ChEMBL document CHEMBL1131571, “Potent, selective, and orally bioavailable tricyclic pyridyl acetamide N-oxide inhibitors of farnesyl protein transferase with enhanced in vivo antitumor activity” (J Med Chem, 1998).

Molecules are shown by their SMILES. A value given as a limit tells only on which side of the number the result lay.

The nature of data set [1]: maximum concentration was measured when administered through oral route in mice. Type of data set: ADME, organism-based. Set-up: route oral. To be noted: mouse, in vivo. A digest of the protocol: (§1)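 Mice received a single 25 mg/kg dose, as HCl salt in 20% hydroxypropyl-β-cyclodextrin, either orally or iv by tail vein. Blood was taken by cardiac puncture after CO2 euthanasia at nine times from 2 min to 24 h, with two mice per time point. Serum was acetonitrile-precipitated and quantified by HPLC-APCI tandem MS. AUC was derived by the linear trapezoidal rule on mean concentrations. Bioavailability is the oral/iv AUC ratio, from different animals. Cmax is the highest mean oral concentration. Half-life was estimated graphically after iv dosing.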

Data set [2] concerns DLD-1. Kind of data set: The inhibition of growth of solid tumor in DLD-1 model was measured at 50 mg/kg after po administration. 0.01<p<0.025. To be noted: Homo sapiens. Format: functional.
For data set [3], the system named is COS-1. Kind of data set: Inhibitory activity was measured against COS cell. Format: functional, cell-based, Cercopithecidae. To be noted: Chlorocebus aethiops. A digest of the protocol:
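Inhibition of intracellular H-Ras processing, measured in transfected Cos cells.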

Data set [4] deals with DLD-1. Kind of data set: The inhibition of growth of solid tumor in DLD-1 model was measured at 10 mg/kg after po administration. 0.1<p<0.25. To be noted: Homo sapiens. Type of data set: functional.
The target of data set [5] is Protein farnesyltransferase (Homo sapiens, UniProt P49354+P49356). Kind of data set: Inhibition of Farnesyltransferase. Type of data set: protein-complex assay. The method in brief: (§2)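 Radiometric transfer assays measuring trichloroacetic acid-precipitable label. FPT: [3H]farnesyl from [3H]farnesyl pyrophosphate onto Ha-Ras-CVLS. GGPT-1: [3H]geranylgeranyl from [3H]geranylgeranyl diphosphate onto Ha-Ras-CVLL.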

A short description of data set [6]: Area under the concentration time curve (AUC) taken for 0-24 hr was measured when administered through iv route in mice. Type of data set: ADME, organism-based. Details: time < 24 hr, route intravenous. To be noted: mouse, in vivo. The method in brief:
as §1

A short description of data set [7]: Inhibition of Geranylgeranyl transferase. Set-up: species or system Homo sapiens. The method in brief: as §2
A short description of data set [8]: Biological half life was measured when given iv route in mice. To be noted: mouse, in vivo. Format: ADME, organism-based. A digest of the protocol:
as §1

Data set [9] in a line: Oral bioavailability in mouse. Conditions: in vivo. Type of data set: ADME, organism-based. The method in brief:
as §1

A short description of data set [10]: Area under the concentration time curve (AUC) taken for 0-24 hr was measured when administered through oral route in mice. Details: time < 24 hr, route oral. Type of data set: ADME, organism-based. Conditions: mouse, in vivo. A digest of the protocol:
as §1

Data set [11] concerns DLD-1. Kind of data set: The inhibition of growth of solid tumor in DLD-1 model was measured at 10 mg/kg after po administration. 0.05<p<0.1. Type of data set: functional. Conditions: Homo sapiens.
In data set [12] the test system is DLD-1. Kind of data set: The inhibition of growth of solid tumor in DLD-1 model was measured at 50 mg/kg after po administration. p<0.01. Conditions: Homo sapiens. Type of data set: functional.
Data set [13] deals with DLD-1. Kind of data set: The inhibition of growth of solid tumor in DLD-1 model was measured at 10 mg/kg after po administration. 0.01<p<0.025. Format: functional. Conditions: Homo sapiens.

For orientation: Cmax means the maximum level reached in the sampled fluid or tissue. As usually defined, the inhibition in vivo is the share of the control response that was lost under treatment. A lower inhibition in vivo goes with a weak effect. What is called IC50 is the point on the concentration scale where inhibition reaches its midpoint. Lower therefore signals greater potency in that assay. As usually defined, the AUC is concentration integrated over time. As usually defined, the half-life is the time in which the quantity being followed falls by half. A higher half-life goes with slow decline. A word on the bioavailability: it is the share of a dose that reaches the circulation, judged against a reference dose that is usually intravenous. As for `O=C(Cc1cc[n+]([O-])cc1)N1CCC(C2c3ccc(Cl)cc3CCc3cc(Br)cnc32)CC1` (stereo unspecified), the Cmax in data set [1] was determined as 10000 ng/mL. In data set [2], this molecule registered an inhibition in vivo at 50 mg/kg of 60%. Moreover, the half-maximal inhibitory concentration (IC50) in data set [3] was 400 nM; in [5], 40 nM; in [7], over 38000 nM. In data set [4], the inhibition in vivo at 10 mg/kg amounted to 38%. Further, the area under the curve (AUC) at 24 h in [6] turned out to be 10600 ng·h/mL; in data set [10], 4100 ng·h/mL. This molecule also returned a half-life in [8] of 46 min. The same molecule registered a bioavailability in [9] of 38%.

For the molecule `O=C(Cc1cc[n+]([O-])cc1)N1CCC(C2c3ccc(Cl)cc3C=Cc3cc(Br)cnc32)CC1` (stereo unspecified), testing at 10 mg/kg in data set [11] gave an inhibition in vivo of 21%. Moreover, the Cmax in [1] turned out to be 11000 ng/mL. The values for the IC50 in [3], in [5] and in data set [7] were 700 nM, 30 nM and over 38000 nM, respectively. At 50 mg/kg the inhibition in vivo in [12] was 37%. Besides, the AUC at 24 h in data set [6] came to 18600 ng·h/mL; in [10], 19000 ng·h/mL. In data set [8], this molecule registered a half-life of 26.6 min. For the same molecule, in data set [9], the bioavailability amounted to 100%.

`O=C(Cc1cc[n+]([O-])cc1)N1CCC(C2c3ccc(Cl)cc3C=C(Br)c3cc(Br)cnc32)CC1` (stereo unspecified): in data set [1], the highest level (Cmax) was 12000 ng/mL. Also, the inhibition in vivo at 10 mg/kg in [13] is 52%. Also, the IC50 is 600 nM in [3], 40 nM in [5] and over 33000 nM in data set [7]. In data set [12], the inhibition in vivo at 50 mg/kg is 70%. Also, the AUC at 24 h turned out to be 43700 ng·h/mL in data set [6] and 84900 ng·h/mL in [10]. The same molecule gave a half-life in data set [8] of 82.2 min. In addition, in data set [9], the bioavailability came to 100%.

In turn, `O=C(Cc1cc[n+]([O-])cc1)N1CCC(=C2c3ccc(Cl)cc3CCc3cc(Br)cnc32)CC1` yielded a Cmax in [1] of 10000 ng/mL. The molecule also returned an inhibition in vivo at 10 mg/kg in data set [13] of 28%. This molecule also came in with an inhibition in vivo at 50 mg/kg in data set [12] of 40%. In data set [7], this molecule yielded a half-maximal inhibitory concentration (IC50) of 38000 nM. Moreover, in data set [8], the half-life came out at 48 min. The molecule also yielded a bioavailability in data set [9] of 75%.
